How the values were obtained:
[1] = test system: p-Akt, p-mTOR, p-FAK, paxillin, p-MAPK in MDA-MB-231 cells; experiment: Western blot of c-Met downstream effectors in cells; assay type: cell-based, human; settings: MDA-MB-231, Western blot
Summary of the method: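 MDA-MB-231 cells were seeded at 5 × 10^5 per 100 mm dish, attached overnight, then treated with test compound or DMSO vehicle for 72 h in serum-reduced medium with 10 ng/ml HGF. Lysates (30 μg) were run on Tris/glycine/SDS gels and transferred to PVDF. Blots were blocked 2 h in 5% BSA/TBST, probed with primary antibodies overnight at 4 °C and HRP secondaries 1 h at rt, and detected by chemiluminescence.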

ABL1 = ABL1 (Homo sapiens, UniProt P00519); experiment: SelectScreen kinase profiling, ABL1; assay type: biochemical; settings: read-out: Mean % inhibition at 10 μM, ABL1, 10 μM
Summary of the method: (§1)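 Test compound was screened at a single 10 μM concentration through an outsourced kinase selectivity panel (SelectScreen). Percent inhibition of each kinase was determined by time-resolved FRET assay.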

[2] = test system: MDA-MB-231/GFP tumor cells; experiment: Breast cancer xenograft in athymic nude mice; assay type: in vivo; settings: 10 mg/kg i.p., 3X/week, throughout the study
Summary of the method: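 Female athymic nude mice (5–6 weeks old) received 1 × 10^6 MDA-MB-231/GFP cells in RPMI-1640 into the mammary fat pad. At about 50 mm3 (day 10), mice were randomized, 5 per group. Test compound was dissolved as a DMSO stock, diluted in sterile PBS with 0.1% Tween 80, and given i.p. at 10 mg/kg three times weekly. Controls got the same vehicle volume. Body weight was monitored regularly.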

[3] = test system: MCF-10A mammary epithelial cells; experiment: Cytotoxicity assay; assay type: cell-based; settings: 24 h, MTT
ERBB2 (HER2) = ERBB2 (HER2) (Homo sapiens, UniProt P04626); experiment: SelectScreen kinase profiling, HER2; assay type: biochemical; settings: read-out: Mean % inhibition at 10 μM, ERBB2 (HER2), 10 μM
Summary of the method: as §1

MDA-MB-231 cells = experiment: Lactate dehydrogenase; assay type: cell-based; settings: MDA-MB-231, effective anticancer concentrations, 24 h
Summary of the method: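 MDA-MB-231 cells were seeded at 3 × 10^4 cells/well and allowed to attach, then exposed to test compound in medium with 5% FBS for 24 h at 37 °C, 5% CO2. Controls: Triton X-100 wells (maximum release) and […], in triplicate. Supernatant was incubated with NAD+/lactic acid/INT/diaphorase for 30 min at rt, and A490 was read. % cytotoxicity was calculated relative to spontaneous and maximum release.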

MST1R (RON) = MST1R (RON) (Homo sapiens, UniProt Q04912); experiment: SelectScreen kinase profiling, MST1R; assay type: biochemical; settings: read-out: Mean % inhibition at 10 μM, MST1R (RON), 10 μM
Summary of the method: as §1

[4] = test system: p-c-Met in MDA-MB-231/GFP tumors; experiment: Western blot of p-c-Met in excised xenograft tumors; assay type: in vivo, athymic nude mice; settings: 10 mg/kg i.p., 3X/week, vs vehicle-treated control
Summary of the method: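 Xenografts were MDA-MB-231/GFP cells in the mammary fat pad of female athymic nude mice, 5 per group. Test compound (i.p., 10 mg/kg, 3×/week) or vehicle (DMSO stock diluted in PBS/0.1% Tween 80) was given. At termination, tumors were excised, snap-frozen, homogenized and lysed. Lysates were immunoblotted for p-c-Met: SDS gels, PVDF, 5% BSA/TBST block, primary antibodies overnight at 4 °C, HRP secondaries, chemiluminescence.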

IGF1R = IGF1R (Homo sapiens, UniProt P08069); experiment: SelectScreen kinase profiling, IGF1R; assay type: biochemical; settings: read-out: Mean % inhibition at 10 μM, IGF1R, 10 μM
Summary of the method: as §1

[5] = test system: c-Met phosphorylation in MDA-MB-231 cells; experiment: Western blot of c-Met phosphorylation in cells; assay type: cell-based, human; settings: MDA-MB-231, Western blot, 72 h

Sequence of MST1R (RON) (Q04912 25-1400): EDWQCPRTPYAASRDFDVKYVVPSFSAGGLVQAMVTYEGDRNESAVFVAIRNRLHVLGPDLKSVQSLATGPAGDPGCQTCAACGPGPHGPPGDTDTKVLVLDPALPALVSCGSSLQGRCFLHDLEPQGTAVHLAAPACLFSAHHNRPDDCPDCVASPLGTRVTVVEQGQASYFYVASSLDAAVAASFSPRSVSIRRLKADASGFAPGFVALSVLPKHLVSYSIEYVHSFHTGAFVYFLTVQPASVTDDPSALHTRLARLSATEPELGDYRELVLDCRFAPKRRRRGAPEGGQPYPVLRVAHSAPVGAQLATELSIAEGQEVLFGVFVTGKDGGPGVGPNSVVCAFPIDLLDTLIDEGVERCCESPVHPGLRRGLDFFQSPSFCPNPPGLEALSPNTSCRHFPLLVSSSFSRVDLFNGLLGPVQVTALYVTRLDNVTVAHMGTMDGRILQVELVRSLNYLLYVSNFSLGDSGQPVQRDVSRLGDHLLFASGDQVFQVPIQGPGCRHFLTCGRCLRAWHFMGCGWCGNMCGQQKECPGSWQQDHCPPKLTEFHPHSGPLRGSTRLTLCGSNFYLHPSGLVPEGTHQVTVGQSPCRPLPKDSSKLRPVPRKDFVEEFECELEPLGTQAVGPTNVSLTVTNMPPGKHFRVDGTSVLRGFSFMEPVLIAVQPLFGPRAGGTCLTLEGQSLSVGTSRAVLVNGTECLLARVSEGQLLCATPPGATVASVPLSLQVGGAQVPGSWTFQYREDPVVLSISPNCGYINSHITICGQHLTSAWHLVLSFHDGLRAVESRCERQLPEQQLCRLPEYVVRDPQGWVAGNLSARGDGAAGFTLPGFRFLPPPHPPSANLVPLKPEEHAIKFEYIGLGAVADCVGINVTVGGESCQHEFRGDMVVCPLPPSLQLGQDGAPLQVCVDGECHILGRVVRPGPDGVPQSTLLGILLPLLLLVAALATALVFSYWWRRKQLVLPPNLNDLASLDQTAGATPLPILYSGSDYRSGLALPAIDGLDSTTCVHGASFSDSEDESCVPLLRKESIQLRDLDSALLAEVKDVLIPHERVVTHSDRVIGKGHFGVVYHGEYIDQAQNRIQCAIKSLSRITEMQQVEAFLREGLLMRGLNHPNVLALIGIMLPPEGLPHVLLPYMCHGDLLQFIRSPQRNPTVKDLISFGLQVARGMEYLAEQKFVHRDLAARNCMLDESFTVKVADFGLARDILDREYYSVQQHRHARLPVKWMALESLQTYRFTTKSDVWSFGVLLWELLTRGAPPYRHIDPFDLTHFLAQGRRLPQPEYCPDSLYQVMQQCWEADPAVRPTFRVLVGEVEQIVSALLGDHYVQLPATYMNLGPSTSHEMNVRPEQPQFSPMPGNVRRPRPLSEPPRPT
Sequence of IGF1R (P08069 31-1367): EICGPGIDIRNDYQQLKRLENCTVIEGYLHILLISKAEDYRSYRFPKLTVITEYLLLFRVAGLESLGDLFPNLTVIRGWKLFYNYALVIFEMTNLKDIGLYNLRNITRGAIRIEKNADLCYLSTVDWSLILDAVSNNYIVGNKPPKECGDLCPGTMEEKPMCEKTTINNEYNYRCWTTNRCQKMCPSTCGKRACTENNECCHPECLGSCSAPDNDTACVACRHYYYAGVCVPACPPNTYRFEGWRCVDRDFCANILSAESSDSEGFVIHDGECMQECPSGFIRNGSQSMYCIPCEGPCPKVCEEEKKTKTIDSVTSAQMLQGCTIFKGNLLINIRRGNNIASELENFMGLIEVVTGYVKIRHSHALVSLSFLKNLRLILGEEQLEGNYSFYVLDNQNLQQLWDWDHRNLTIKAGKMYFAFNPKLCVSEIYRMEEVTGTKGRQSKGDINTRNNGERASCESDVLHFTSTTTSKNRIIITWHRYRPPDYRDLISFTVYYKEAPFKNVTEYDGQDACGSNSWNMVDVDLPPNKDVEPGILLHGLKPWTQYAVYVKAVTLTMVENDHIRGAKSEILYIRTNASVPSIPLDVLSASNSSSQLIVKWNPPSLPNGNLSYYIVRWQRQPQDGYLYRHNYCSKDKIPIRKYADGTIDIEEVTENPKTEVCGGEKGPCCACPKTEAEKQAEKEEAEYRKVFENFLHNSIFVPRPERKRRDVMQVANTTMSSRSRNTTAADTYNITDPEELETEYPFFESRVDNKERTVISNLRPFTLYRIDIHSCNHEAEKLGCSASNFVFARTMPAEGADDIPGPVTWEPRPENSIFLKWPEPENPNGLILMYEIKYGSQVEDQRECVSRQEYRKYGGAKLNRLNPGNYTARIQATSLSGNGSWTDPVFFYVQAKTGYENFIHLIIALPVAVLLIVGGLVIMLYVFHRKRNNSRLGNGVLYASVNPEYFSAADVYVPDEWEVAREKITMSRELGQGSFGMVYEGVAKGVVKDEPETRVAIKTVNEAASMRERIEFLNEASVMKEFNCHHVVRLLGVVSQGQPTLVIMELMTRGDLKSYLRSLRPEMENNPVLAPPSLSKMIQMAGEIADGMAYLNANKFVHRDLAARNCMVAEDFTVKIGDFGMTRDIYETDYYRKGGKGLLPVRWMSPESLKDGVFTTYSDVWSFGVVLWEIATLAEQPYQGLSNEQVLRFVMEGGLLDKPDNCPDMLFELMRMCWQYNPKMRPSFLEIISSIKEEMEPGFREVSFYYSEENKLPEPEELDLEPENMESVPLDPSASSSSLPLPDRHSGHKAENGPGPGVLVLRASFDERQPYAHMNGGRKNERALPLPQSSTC
Sequence of ERBB2 (HER2) (P04626 23-1255): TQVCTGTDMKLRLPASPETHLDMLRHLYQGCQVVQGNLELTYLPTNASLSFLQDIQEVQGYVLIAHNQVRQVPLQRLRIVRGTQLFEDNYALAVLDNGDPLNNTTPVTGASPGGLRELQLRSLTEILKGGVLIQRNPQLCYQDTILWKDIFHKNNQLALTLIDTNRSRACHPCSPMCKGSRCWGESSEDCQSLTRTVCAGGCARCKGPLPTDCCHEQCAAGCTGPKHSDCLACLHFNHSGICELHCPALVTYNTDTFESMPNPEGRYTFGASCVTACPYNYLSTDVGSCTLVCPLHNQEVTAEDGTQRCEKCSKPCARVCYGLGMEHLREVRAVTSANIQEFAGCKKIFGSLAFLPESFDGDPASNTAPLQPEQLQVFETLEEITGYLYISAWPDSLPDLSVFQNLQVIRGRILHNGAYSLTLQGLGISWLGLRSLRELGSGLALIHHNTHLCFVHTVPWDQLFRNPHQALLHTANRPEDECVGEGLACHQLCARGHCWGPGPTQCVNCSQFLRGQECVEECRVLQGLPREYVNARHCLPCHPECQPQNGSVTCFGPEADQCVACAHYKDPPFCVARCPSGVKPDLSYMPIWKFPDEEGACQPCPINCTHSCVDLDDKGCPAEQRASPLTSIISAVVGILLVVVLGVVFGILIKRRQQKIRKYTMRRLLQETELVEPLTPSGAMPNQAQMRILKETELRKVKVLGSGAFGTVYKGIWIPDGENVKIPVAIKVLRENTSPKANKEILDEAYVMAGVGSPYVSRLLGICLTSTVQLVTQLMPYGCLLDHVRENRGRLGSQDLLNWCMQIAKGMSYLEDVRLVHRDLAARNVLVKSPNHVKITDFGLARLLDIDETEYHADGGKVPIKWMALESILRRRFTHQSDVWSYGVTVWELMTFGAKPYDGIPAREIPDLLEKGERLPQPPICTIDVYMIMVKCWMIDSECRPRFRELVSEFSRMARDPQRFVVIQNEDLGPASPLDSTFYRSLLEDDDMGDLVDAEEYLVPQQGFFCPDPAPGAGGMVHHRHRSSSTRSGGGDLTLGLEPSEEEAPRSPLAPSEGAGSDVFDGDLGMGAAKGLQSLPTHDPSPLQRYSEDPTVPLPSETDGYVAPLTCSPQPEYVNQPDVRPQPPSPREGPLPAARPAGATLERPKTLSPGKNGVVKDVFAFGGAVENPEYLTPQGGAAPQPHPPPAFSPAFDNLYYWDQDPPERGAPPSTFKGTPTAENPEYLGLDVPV
Sequence of ABL1 (P00519 whole entry): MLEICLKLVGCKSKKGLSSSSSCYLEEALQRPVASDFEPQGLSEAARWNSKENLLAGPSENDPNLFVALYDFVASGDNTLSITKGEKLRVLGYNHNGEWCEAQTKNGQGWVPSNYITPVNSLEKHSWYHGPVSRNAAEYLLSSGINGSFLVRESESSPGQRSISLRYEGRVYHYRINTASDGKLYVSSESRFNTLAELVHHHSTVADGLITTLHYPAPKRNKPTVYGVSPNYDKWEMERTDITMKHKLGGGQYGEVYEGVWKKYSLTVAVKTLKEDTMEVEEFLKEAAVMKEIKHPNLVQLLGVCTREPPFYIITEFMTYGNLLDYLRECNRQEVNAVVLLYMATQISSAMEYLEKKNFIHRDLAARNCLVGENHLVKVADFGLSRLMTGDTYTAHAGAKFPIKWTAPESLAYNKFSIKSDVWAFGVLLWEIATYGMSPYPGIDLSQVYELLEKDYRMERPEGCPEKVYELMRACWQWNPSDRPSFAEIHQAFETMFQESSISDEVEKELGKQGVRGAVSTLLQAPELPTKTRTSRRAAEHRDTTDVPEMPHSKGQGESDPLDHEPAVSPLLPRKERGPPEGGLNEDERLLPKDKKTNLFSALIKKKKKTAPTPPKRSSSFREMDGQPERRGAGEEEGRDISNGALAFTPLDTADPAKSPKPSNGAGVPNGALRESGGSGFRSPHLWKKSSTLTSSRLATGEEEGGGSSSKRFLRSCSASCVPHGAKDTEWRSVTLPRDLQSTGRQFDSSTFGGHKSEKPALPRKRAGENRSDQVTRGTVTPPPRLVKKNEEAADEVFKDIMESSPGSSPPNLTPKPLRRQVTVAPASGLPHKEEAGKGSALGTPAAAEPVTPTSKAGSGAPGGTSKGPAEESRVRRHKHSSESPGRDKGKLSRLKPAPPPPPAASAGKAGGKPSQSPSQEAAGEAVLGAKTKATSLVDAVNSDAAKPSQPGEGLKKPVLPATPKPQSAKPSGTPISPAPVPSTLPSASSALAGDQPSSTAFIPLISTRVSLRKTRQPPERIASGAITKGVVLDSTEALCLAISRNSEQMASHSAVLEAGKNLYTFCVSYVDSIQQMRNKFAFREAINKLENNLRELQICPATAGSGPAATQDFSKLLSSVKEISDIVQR

C/C1=C\[C@H](OC(=O)Nc2cc(C(F)(F)F)cc(C(F)(F)F)c2)C[C@](C)(O)/C=C/[C@H](C(C)C)CC/C(C)=C/CC1 [Compound 20, 6-O-[(N-(3,5-bis-(trifluoromethyl)phenyl)carbamoyl)]-(1S,2E,4S,7E,11E)-2,7,11-cembratriene-4,6-diol]
levels of p-Akt, p-mTOR and p-FAK [1]: significant reductions | paxillin phosphorylation [1]: phosphorylation reduction | p-MAPK level ([1]; compared to untreated cells): dose-dependent downregulation | inhibition at 10 µM (ABL1): 30 to 35% | average body weight difference between treatment and vehicle groups [2]: non-significant | cellular death at effective doses [3]: didn’t induce a significant cellular death | inhibition at 10 µM (ERBB2 (HER2)): 23% | LDH release (necrosis marker) (MDA-MB-231 cells): minimal | inhibition at 10 µM (MST1R (RON)): 30 to 35% | level of p-c-Met in excised tumors [4]: significant decrease | inhibition at 10 µM (IGF1R): 30 to 35% | effect on p-Met (phosphorylated c-Met) level [5]: significant concentration-dependent downregulation
